Columns and labels:
[1] = system: HT-29, SW480, and HCT116 human colon cancer cell lines; assay: Cell Titer Glo growth assay, colon tumor cell lines; type: cell-based; details: for effect on colon tumor cell growth: PDE isozyme specific inhibitors; for HT-29 growth inhibition: NSAID panel; for IC50: Homo sapiens, 72 h, read-out: growth inhibition IC50, range over cell lines
[2] = system: cGMP hydrolysis in HT-29 cell lysate; assay: IMAP fluorescence polarization PDE assay, cGMP hydrolysis in HT-29 lysate; type: biochemical, human; details: HT-29 cell lysates; concentration not given
In short: (§1)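 HT-29 or FHC cells were lysed in ice-cold 20 mM Tris-acetate, 5 mM Mg acetate, 1 mM EGTA, 0.8% Triton X-100, 50 mM NaF, protease inhibitors, pH 7.4. Lysates were cleared at 10,000g, 10 min, 4°C, and protein measured by BCA. PDE activity was read by IMAP fluorescence polarization, with Fl-cAMP and TAMRA-cGMP as substrates so cAMP and cGMP hydrolysis were measured together.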

[3] = system: cGMP PDE in HT-29 human colon tumor cell lysates; assay: cGMP PDE scintillation proximity assay in HT-29 lysate; type: biochemical; details: HT-29 cell lysates; for effect on cGMP PDE activity: NSAID panel; for IC50: read-out: IC50 cGMP PDE, scintillation proximity assay
In short: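 The reaction was stopped with scintillation proximity beads that bind the labeled product, then counted.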

recombinant PDE3 = assay: Recombinant PDE3 inhibition; type: biochemical; details: recombinant isozyme, cAMP as substrate; data not shown
[4] = Plasma levels of sulindac and metabolites; type: in vivo; details: for concentration at 6 h: mouse, plasma, po, 50 mg/kg
[5] = system: cyclinD1 and survivin expression in SW480 cells; assay: Western blot of cyclin D1 and survivin; type: cell-based, human; details: time-dependent
In short: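 SW480 lysate (ice-cold Tris-acetate/Triton X-100/NaF buffer, pH 7.4, cleared at 10,000g, 4°C) was loaded at 30 μg protein per lane. Proteins were separated by 12% SDS-PAGE and transferred to nitrocellulose, blocked with 5% BSA in TBS/0.05% Tween-20, and probed for cyclin D1 and survivin, with β-actin as loading control.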

[6] = system: Tcf/Lef-mediated transcription in HT-29, HCT-116, and SW480 colon cancer cells; assay: TOPFlash luciferase reporter assay; type: cell-based, human; details: HT-29, HCT-116, SW480, 24 hours
In short: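 Cells were transiently co-transfected with the TOPFlash luciferase construct and a β-galactosidase expression vector, then treated for 24 h. After lysis, luciferase and β-galactosidase activities were measured, and luciferase was normalized to β-galactosidase.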

recombinant PDE2 = recombinant PDE2 (Homo sapiens, UniProt O00408); assay: Recombinant PDE2 inhibition; type: biochemical; details: recombinant isozyme, cAMP as substrate; data not shown
HT-29 cells = assay: 3H-thymidine incorporation proliferation assay; type: cell-based, human; details: read-out: IC50 Proliferation, 72 hours, tritiated thymidine assay
In short: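 HT-29 cells (>95% viable by trypan blue) were treated for 72 h in total. 1 μCi ³H-thymidine was added at 56 h and incubation continued 16 h at 37°C. DNA was harvested onto filters and uptake counted by scintillation.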

cGMP PDE in FHC lysates = assay: IMAP fluorescence polarization PDE assay, cGMP hydrolysis in FHC lysate; type: biochemical, human; details: FHC lysate compared with HT-29 lysate
In short: as §1

[7] = system: cAMP hydrolysis in HT-29 cell lysate; assay: IMAP fluorescence polarization PDE assay, cAMP hydrolysis in HT-29 lysate; type: biochemical, human
Tolerance study = type: in vivo; details: daily oral gavage for 20 days; no deaths or significant weight loss
Purified ovine COX-1 = biological target: T1, Purified ovine COX-1 (Ovis aries, UniProt P05979); assay: COX-1 inhibition, purified enzyme; type: biochemical; details: read-out: IC50 COX-1
T1 sequence (P05979 25-600): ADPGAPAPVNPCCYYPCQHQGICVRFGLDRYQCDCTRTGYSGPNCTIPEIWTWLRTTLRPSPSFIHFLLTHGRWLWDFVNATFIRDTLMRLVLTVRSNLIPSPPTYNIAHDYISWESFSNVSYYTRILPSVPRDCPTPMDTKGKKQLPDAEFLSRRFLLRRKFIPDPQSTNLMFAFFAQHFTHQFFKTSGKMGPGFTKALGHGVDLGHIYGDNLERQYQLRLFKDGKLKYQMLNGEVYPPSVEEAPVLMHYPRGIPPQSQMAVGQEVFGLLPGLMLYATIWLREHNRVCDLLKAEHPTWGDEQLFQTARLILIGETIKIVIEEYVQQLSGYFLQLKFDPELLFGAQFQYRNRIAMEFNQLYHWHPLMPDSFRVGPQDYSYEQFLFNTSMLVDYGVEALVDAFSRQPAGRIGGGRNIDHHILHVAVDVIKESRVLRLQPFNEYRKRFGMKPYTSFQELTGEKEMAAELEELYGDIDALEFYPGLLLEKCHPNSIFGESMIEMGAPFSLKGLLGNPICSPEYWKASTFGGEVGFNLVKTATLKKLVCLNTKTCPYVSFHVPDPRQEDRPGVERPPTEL

Purified ovine COX-2 = biological target: T2, Purified ovine COX-2 (Ovis aries, UniProt P79208); assay: COX-2 inhibition, purified enzyme; type: biochemical; details: read-out: IC50 COX-2
T2 sequence (P79208 17-603): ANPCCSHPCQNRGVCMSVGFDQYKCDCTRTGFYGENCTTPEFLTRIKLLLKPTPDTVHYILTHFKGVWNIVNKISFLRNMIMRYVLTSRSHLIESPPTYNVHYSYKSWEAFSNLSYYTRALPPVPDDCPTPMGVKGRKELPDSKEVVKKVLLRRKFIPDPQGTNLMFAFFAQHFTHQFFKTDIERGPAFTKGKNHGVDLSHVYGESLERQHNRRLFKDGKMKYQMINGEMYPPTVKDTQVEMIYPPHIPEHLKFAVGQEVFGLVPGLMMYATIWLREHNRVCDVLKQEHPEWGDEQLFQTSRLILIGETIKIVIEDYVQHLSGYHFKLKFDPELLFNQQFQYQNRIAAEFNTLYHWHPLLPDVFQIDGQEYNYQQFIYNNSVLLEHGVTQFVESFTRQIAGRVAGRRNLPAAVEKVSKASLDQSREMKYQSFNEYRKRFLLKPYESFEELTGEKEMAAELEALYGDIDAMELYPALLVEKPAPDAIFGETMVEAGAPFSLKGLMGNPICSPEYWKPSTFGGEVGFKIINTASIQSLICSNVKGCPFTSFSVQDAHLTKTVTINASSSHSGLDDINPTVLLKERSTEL

[8] = system: human HT-29 colon tumor xenograft; assay: HT-29 colon tumor xenograft efficacy; type: in vivo, male NCr-nu/nu athymic mice; details: 50 mg/kg once daily oral gavage
In short: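 Male NCr-nu/nu mice, 5–6 weeks old, were implanted subcutaneously with HT-29 tumor fragments; 10 mice per group, vehicle-treated control. Dosing started at tumor size 75–200 mg: 50 mg/kg oral gavage once daily for 40 days, as a suspension in 0.5% CMC, 0.25% Tween 80 in water. Tumor dimensions and body weight were measured twice weekly; mortality checked daily.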

[9] = system: intracellular cGMP levels in colon tumor cells; details: cited from earlier work
[10] = system: cGMP PDE activity in lysates from HT-29 tumors established in athymic mice; assay: cGMP PDE in HT-29 tumor homogenates versus normal rat colonic mucosa; type: biochemical, human; details: HT-29 tumor lysate vs normal rat colonic mucosa lysate

Chain of recombinant PDE2 (O00408 whole entry): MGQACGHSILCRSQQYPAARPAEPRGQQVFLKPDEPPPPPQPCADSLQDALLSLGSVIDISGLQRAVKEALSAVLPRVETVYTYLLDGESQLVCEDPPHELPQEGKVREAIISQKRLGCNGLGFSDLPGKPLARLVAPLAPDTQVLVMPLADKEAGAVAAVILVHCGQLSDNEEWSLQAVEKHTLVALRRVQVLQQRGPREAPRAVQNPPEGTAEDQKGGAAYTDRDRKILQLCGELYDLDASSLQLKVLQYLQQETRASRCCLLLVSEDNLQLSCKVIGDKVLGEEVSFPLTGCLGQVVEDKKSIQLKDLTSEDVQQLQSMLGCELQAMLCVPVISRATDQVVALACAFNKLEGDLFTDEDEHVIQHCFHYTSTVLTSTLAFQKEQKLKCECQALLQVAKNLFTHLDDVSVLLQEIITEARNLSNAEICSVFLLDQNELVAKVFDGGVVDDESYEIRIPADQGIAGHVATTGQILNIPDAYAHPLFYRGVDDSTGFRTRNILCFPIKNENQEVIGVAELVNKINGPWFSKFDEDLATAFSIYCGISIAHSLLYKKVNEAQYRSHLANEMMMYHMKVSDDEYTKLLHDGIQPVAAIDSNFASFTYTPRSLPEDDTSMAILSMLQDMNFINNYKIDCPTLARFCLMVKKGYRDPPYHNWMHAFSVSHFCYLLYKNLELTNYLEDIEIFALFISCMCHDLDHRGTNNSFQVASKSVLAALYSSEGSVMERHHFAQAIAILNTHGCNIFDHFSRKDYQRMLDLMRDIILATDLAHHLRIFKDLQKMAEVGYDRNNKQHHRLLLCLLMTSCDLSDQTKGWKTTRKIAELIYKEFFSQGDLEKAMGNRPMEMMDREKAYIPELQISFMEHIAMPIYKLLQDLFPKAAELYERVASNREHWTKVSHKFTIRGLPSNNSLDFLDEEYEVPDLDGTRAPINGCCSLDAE

SMILES: CCCCCC[C@@H]([C@@H](C)O)n1cnc2c(N)ncnc21 (racemic) [EHNA]
- effect on colon tumor cell growth ([1]; HT-29, SW480, HCT116): only MY5445 was found to inhibit colon tumor cell growth
- inhibition of cGMP PDE activity in HT-29 lysate [2]: less than 12%

SMILES: CCOC(=O)C1=C[C@]2(CC)CCCN3CCc4c(n1c1ccccc41)[C@@H]32 [vinpocetine]
- effect on colon tumor cell growth ([1]; HT-29, SW480, HCT116): only MY5445 was found to inhibit colon tumor cell growth

SMILES: Cc1ccc(-c2cc(C(F)(F)F)nn2-c2ccc(S(N)(=O)=O)cc2)cc1 [celecoxib]
- HT-29 growth inhibition [1]: did inhibit tumor cell growth
- effect on cGMP PDE activity [3]: inhibited cGMP PDE

SMILES: CSc1ccc(/C=C2/C(C)=C(CC(=O)O)c3cc(F)ccc32)cc1 [Sulindac sulfide, sulindac sulfide]
- IC50 [1]: 73 to 85 µM
- IC50 [3]: 19.7 µM
- cAMP hydrolysis by PDE3 (recombinant PDE3): did not significantly inhibit
- concentration at 6 h [4]: 36.7 ± 10.2 µM
- expression of cyclinD1 and survivin [5]: significant reduction
- Tcf/Lef-mediated transcription [6]: significant reduction
- cAMP hydrolysis by PDE2 (recombinant PDE2): did not significantly inhibit
- IC50 (HT-29 cells): 33.9 µM
- cGMP PDE inhibition in FHC lysate (cGMP PDE in FHC lysates): reduced sensitivity
- effect on cAMP hydrolysis [7]: appreciably higher concentrations were necessary

SMILES: CC(=O)Oc1ccccc1C(=O)O [aspirin]
- HT-29 growth inhibition [1]: low potency
- effect on cGMP PDE activity [3]: did not affect cGMP PDE activity

SMILES: CC1=C(CC(=O)O)c2cc(F)ccc2/C1=C\c1ccc([S+](C)[O-])cc1 (stereo not shown) [Sulindac sulfoxide, sulindac]
- IC50 [3]: 120 µM
- maximum tolerated dosage (Tolerance study): approximately 50 mg/kg
- IC50 (Purified ovine COX-1): > 300 µM
- IC50 (Purified ovine COX-2): > 300 µM
- plasma level ([4]; 6 hours following a single oral dose of sulindac at 50 mg/kg): 23.1 ± 5.5 µM
- reduction of tumor growth ([8]; end of treatment, vs vehicle): approximately 55%
- effect on body weight ([8]; not shown): without affecting body weight
- IC50 (HT-29 cells): 224 µM

SMILES: CC1=C(CC(=O)O)c2cc(F)ccc2/C1=C\c1ccc(S(C)(=O)=O)cc1 [Sulindac sulfone, sulindac sulfone]
- IC50 [3]: 95.9 µM
- concentration at 6 h [4]: 8.9 ± 1.2 µM

SMILES: CN1C(C(=O)Nc2ccccn2)=C(O)c2ccccc2S1(=O)=O [piroxicam]
- HT-29 growth inhibition [1]: low potency
- effect on cGMP PDE activity [3]: did not affect cGMP PDE activity

SMILES: CCCCC1C(=O)N(c2ccccc2)N(c2ccccc2)C1=O [phenylbutazone]
- HT-29 growth inhibition [1]: low potency
- effect on cGMP PDE activity [3]: did not affect cGMP PDE activity

SMILES: CN1CC(=O)N2[C@H](c3ccc4c(c3)OCO4)c3[nH]c4ccccc4c3C[C@@H]2C1=O [tadalafil]
- effect on colon tumor cell growth ([1]; HT-29, SW480, HCT116): did not affect colon tumor cell growth

SMILES: C=C[C@@]1(C)CC(=O)[C@]2(O)[C@@]3(C)[C@@H](O)CCC(C)(C)[C@@H]3[C@H](O)[C@H](OC(C)=O)[C@@]2(C)O1 [forskolin]
- effect on growth ([1]; HT-29, SW480, HCT116, 72 hours, concentrations up to 100 μM): did not significantly affect growth

SMILES: CCCc1nn(C)c2c(=O)[nH]c(-c3cc(S(=O)(=O)N4CCN(C)CC4)ccc3OCC)nc12 [sildenafil]
- effect on colon tumor cell growth ([1]; HT-29, SW480, HCT116): did not affect colon tumor cell growth
- inhibition of cGMP PDE activity in HT-29 lysate [2]: 42%

SMILES: CS(=O)(=O)c1ccc(C2=C(c3ccccc3)C(=O)OC2)cc1 [Rofecoxib, rofecoxib]
- IC50 [3]: > 300 µM

SMILES: O=C(O)C1CCN(c2nc(NCc3ccc4c(c3)OCO4)c3cc(Cl)ccc3n2)CC1 [E4021]
- increase in intracellular cGMP levels [9]: unable to induce a significant increase

SMILES: Clc1cccc(Nc2nnc(-c3ccccc3)c3ccccc23)c1 [MY5445, 1-(3-chloroanilino)-4-phenylphthalazine]
- fold greater potency for tumor cGMP PDE compared to normal tissue [10]: more than 10 fold
- IC50 [1]: 8 to 18 µM
- expression of cyclinD1 and survivin [5]: significant reduction
- Tcf/Lef-mediated transcription [6]: significant reduction
- effect on cAMP hydrolysis [7]: without substantially affecting cAMP hydrolysis

SMILES: COc1ccc(C2CNC(=O)C2)cc1OC1CCCC1 (stereo not shown) [rolipram]
- effect on colon tumor cell growth ([1]; HT-29, SW480, HCT116): only MY5445 was found to inhibit colon tumor cell growth

SMILES: Cc1[nH]c(=O)c(C#N)cc1-c1ccncc1 [milrinone]
- effect on colon tumor cell growth ([1]; HT-29, SW480, HCT116): only MY5445 was found to inhibit colon tumor cell growth
- inhibition of cGMP PDE activity in HT-29 lysate [2]: 31%

SMILES: COc1ccc2c(c1)c(CC(=O)O)c(C)n2C(=O)c1ccc(Cl)cc1 [Indomethacin, indomethacin]
- IC50 [3]: 24 µM
